# Active and inactive are the calls of the source. The calls are words filed in the database; no cut-off is given here.
# How the values were obtained:
# [1] = test system: Voltage-gated calcium channel; assay: Inhibition of KCl-induced cytosolic voltage gated calcium channel opening in human SH-SY5Y cells at 10 uM by Fluo-4 AM dye based fluorescence assay relative to control; type: cell-based
# How it was run: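 SH-SY5Y cells were loaded with Fluo-4/AM (10 µM) in Krebs-HEPES and preincubated with compound at 10 µM. They were then depolarized with 70 mM K+, and fluorescence (ex 485/em 520 nm) was monitored in real time. ΔF = (Fx−F0)/(Fmax−Fmin), using Triton X-100 for Fmax and MnCl2 for Fmin. Values are % blockade (100−ΔF) against vehicle (DMSO 0.1%), with ≥4 independent experiments in triplicate.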
# [2] = target: Glutamate NMDA receptor (Rattus norvegicus) (UniProt P35439+Q00959+Q00960+Q00961+Q62645+Q8VHN2+Q9R1M7); assay: Inhibition of NMDA receptor in rat cortical embryonic neurons assessed as reduction in NMDA-induced cytosolic calcium level at 10 uM by Fluo-4 AM dye based fluorescence assay relative to control
# How it was run: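 Cortical neurons came from E18 rat embryos (two pregnant rats). They were loaded with Fluo-4/AM (3 µM) in Krebs-HEPES, incubated with compound at 10 µM, then stimulated with NMDA 10 µM, and fluorescence was read at ex 485/em 520 nm. Normalized ΔF is reported as % blockade against vehicle (DMSO 0.1%), with ≥4 independent experiments in triplicate.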
# [3] = target: Voltage-gated calcium channel; assay: Inhibition of KCl-induced cytosolic voltage gated calcium channel opening in human SH-SY5Y cells by Fluo-4 AM dye based fluorescence assay; type: cell-based
# How it was run: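 Fluo-4/AM-loaded (10 µM) SH-SY5Y cells in Krebs-HEPES received compound at several concentrations before 70 mM K+ depolarization, with readings at ex 485/em 520 nm. ΔF was normalized to vehicle (DMSO 0.1%) cultures. IC50 is the concentration halving ΔF, from a variable-slope non-linear regression of log concentration vs normalized response. Three experiments in triplicate.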
# [4] = target: T1, Serine/threonine-protein phosphatase 2A 55 kDa regulatory subunit B alpha isoform (Homo sapiens) (UniProt P63151); assay: (§1) Reversal of okadaic acid mediated PP2A PR55alpha B regulatory subunit inactivation in human SH-SY5Y cells at 0.1 uM preincubated for 24 hrs followed by cotreatment with PPA2 inhibitor okadaic acid for 18 hrs measured over 30 mins by pNPP based spectrophotometric analysis; type: cell-based
# T1 sequence (whole entry): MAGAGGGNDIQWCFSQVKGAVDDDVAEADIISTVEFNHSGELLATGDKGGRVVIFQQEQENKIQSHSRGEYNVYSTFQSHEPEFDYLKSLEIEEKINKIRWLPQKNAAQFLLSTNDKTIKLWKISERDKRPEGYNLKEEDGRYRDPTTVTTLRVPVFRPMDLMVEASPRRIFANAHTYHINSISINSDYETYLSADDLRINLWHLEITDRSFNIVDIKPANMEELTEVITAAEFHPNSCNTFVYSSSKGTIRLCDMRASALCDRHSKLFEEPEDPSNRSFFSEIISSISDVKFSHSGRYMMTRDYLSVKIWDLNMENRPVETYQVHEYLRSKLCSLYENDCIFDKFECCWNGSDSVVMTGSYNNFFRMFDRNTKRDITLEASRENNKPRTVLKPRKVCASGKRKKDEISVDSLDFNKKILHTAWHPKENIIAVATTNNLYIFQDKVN
# How it was run: (§2)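 SH-SY5Y cells were preincubated with compound for 24 h, then exposed for 18 h to okadaic acid 15 nM plus compound in fresh MEM/F12 with 1% FBS. Phosphatase activity was measured by pNPP dephosphorylation for 30 min at 37 °C, reading p-nitrophenolate at 405 nm. Values were normalized to cells not exposed to OA; at least three independent experiments.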
# SH-SY5Y [5] = assay: Neuroprotective activity against okadaic acid-induced cell death in human SH-SY5Y cells assessed as cell viability at 0.1 uM preincubated for 24 hrs followed by cotreatment with PPA2 inhibitor okadaic acid measured after 20 hrs by MTT assay (reference value: 50.1 +/- 0.2%); type: functional; conditions: read-out: Activity
# SH-SY5Y [6] = assay: Cytotoxicity against human SH-SY5Y cells assessed as cell viability at 3 uM incubated for 48 hrs by MTT assay
# SH-SY5Y [7] = assay: Cytotoxicity against human SH-SY5Y cells assessed as cell viability at 10 uM incubated for 48 hrs by MTT assay
# [8] = target: T1, Serine/threonine-protein phosphatase 2A 55 kDa regulatory subunit B alpha isoform (Homo sapiens); assay: as §1, with “cells assessed as residual activity” for “cells”, “analysis relative to control” for “analysis”; type: cell-based; how it was run: as §2
inhibition (INH) [1] [%],inhibition [2] [%],IC50 [3] [µM],Activity [4],Activity [8] [%],Structure (SMILES),viability at 0.1 µM (SH-SY5Y [5]) [%],Activity (SH-SY5Y [6]),Activity (SH-SY5Y [7])
94,32,3.6,Active,–,Cc1ccc(Cn2cc(CN3CCCCC3)c3cc(C)ccc32)cc1,67,Non-Toxic,–
87,42,3.4,Active,–,Cc1ccc2c(c1)c(CN1CCCCC1)cn2Cc1ccccc1,73,–,–
97,37,2.2,Active,–,Cc1ccc2c(c1)c(CN1CCCCC1)cn2Cc1cccc(Cl)c1,67,Non-Toxic,Toxic
79,34,4.8,Active,93,Cc1ccc2c(c1)c(CN1CCCCC1)cn2Cc1ccc(F)cc1,67,Non-Toxic,–
95,52,3,Active,–,Cc1ccc2c(c1)c(CN1CCCCC1)cn2Cc1ccc(Cl)cc1,67,Non-Toxic,Toxic
–,41,–,–,–,CC12CC3CC(C)(C1)CC(N)(C3)C2,–,–,–
90,22,3,–,–,Cc1ccc2c(c1)c(CN1CCCCC1)cn2Cc1cccc([N+](=O)[O-])c1,67,Non-Toxic,–
90,24,1.8,–,–,Cc1ccc2c(c1)c(CN1CCCCC1)cn2Cc1ccccc1[N+](=O)[O-],70,Non-Toxic,–

Structure (SMILES),inhibition (INH) [1] [%],inhibition [2] [%],IC50 [3] [µM],Activity [4],Activity [8] [%],viability at 0.1 µM (SH-SY5Y [5]) [%],Activity (SH-SY5Y [6]),Activity (SH-SY5Y [7])
COC(=O)C1=C(C)NC(C)=C(C(=O)OC)C1c1ccccc1[N+](=O)[O-] [NIFEDIPINE],32,–,–,–,–,–,–,–

# Source: ChEMBL document CHEMBL4219228, “Substituent effect of N-benzylated gramine derivatives that prevent the PP2A inhibition and dissipate the neuronal Ca2+ overload, as a multitarget strategy for the treatment of Alzheimer's disease” (Bioorg Med Chem, 2018)
